In ChEMBL document CHEMBL1821649, “Synthesis, characterization of some benzazoles bearing pyridine moiety: search for novel anticancer agents” (2011):

Key:
Type in all cases: functional
TK-10 = test: Antitumor activity against human TK10 cells after 48 hrs by SRB assay; conditions: TK-10, 48 h
Summary of the method: (§1)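 NCI-60 human cancer cell line panel run under the NCI Drug Evaluation Branch protocol. Compounds were first screened at a single dose. Those meeting preset inhibition thresholds were retested at five 10-fold dilutions. Output was percent growth of treated cells, given as % growth inhibition. GI50, TGI and LC50 values were derived from the five-dose data.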

HT-29 = test: Antitumor activity against human HT-29 cells after 48 hrs by SRB assay; conditions: HT-29, 48 h
Summary of the method: (§2)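 NCI-60 human tumour cell panel run under the National Cancer Institute Drug Evaluation Branch protocol. Compounds passing a single-dose prescreen were retested on all lines at five 10-fold dilutions. Growth was expressed as percent growth of treated cells. Response parameters were GI50 (molar concentration giving 50% growth inhibition), TGI (total growth inhibition) and LC50 (median lethal concentration).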

MOLT-4 = test: Antitumor activity against human MOLT4 cells after 48 hrs by SRB assay; conditions: MOLT-4, 48 h; summary of the method: as §2
MDA-MB-435 = test: Antitumor activity against human MDA-MB-435 cells after 48 hrs by SRB assay; conditions: MDA-MB-435, 48 h; summary of the method: as §2
OVCAR-5 = test: Antitumor activity against human OVCAR5 cells after 48 hrs by SRB assay; conditions: OVCAR-5, 48 h; summary of the method: as §2
SNB-19 = test: Antitumor activity against human SNB19 cells after 48 hrs by SRB assay; conditions: SNB-19, 48 h; summary of the method: as §2
HCT-15 = test: Antitumor activity against human HCT15 cells after 48 hrs by SRB assay; conditions: HCT-15, 48 h; summary of the method: as §2
NCI-H460 = test: Antitumor activity against human NCI-H460 cells after 48 hrs by SRB assay; conditions: NCI-H460, 48 h; summary of the method: as §2
ACHN = test: Antitumor activity against human ACHN cells after 48 hrs by SRB assay; summary of the method: as §2
HCT-116 = test: Antitumor activity against human HCT116 cells after 48 hrs by SRB assay; conditions: HCT-116, 48 h; summary of the method: as §2
U-251 = test: Antitumor activity against human U251 cells after 48 hrs by SRB assay; conditions: U-251, 48 h; summary of the method: as §1
RPMI-8226 = test: Antitumor activity against human RPMI8226 cells after 48 hrs by SRB assay; conditions: RPMI-8226, 48 h; summary of the method: as §2
SNB-75 = test: Antitumor activity against human SNB75 cells after 48 hrs by SRB assay; conditions: SNB-75, 48 h; summary of the method: as §2
SK-MEL-2 = test: Antitumor activity against human SK-MEL-2 cells after 48 hrs by SRB assay; conditions: SK-MEL-2, 48 h; summary of the method: as §2
CCRF-CEM = test: Antitumor activity against human CCRF-CEM cells after 48 hrs by SRB assay; summary of the method: as §2
MDA-MB-468 = test: Antitumor activity against human MDA-MB-468 cells after 48 hrs by SRB assay; conditions: MDA-MB-468, 48 h; summary of the method: as §2
SN12C = test: Antitumor activity against human SN12C cells after 48 hrs by SRB assay; summary of the method: as §2
NCI/ADR-RES = test: Antitumor activity against human NCI/ADR-RES cells after 48 hrs by SRB assay; summary of the method: as §2
A549 = test: Antitumor activity against human A549 cells after 48 hrs by SRB assay; conditions: A549, 48 h; summary of the method: as §2
SK-MEL-5 = test: Antitumor activity against human SK-MEL-5 cells after 48 hrs by SRB assay; conditions: SK-MEL-5, 48 h; summary of the method: as §2
LOX IMVI = test: Antitumor activity against human LOXIMVI cells after 48 hrs by SRB assay; summary of the method: as §2
CAKI-1 = test: Antitumor activity against human Caki1 cells after 48 hrs by SRB assay; conditions: CAKI-1, 48 h; summary of the method: as §2
COLO 205 = test: Antitumor activity against human COLO205 cells after 48 hrs by SRB assay; conditions: COLO 205, 48 h; summary of the method: as §2
K562 = test: Antitumor activity against human K562 cells after 48 hrs by SRB assay; conditions: K562, 48 h; summary of the method: as §2
NCI-H522 = test: Antitumor activity against human NCI-H522 cells after 48 hrs by SRB assay; conditions: NCI-H522, 48 h; summary of the method: as §2
SW-620 = test: Antitumor activity against human SW620 cells after 48 hrs by SRB assay; conditions: SW-620, 48 h; summary of the method: as §1
UACC-257 = test: Antitumor activity against human UACC257 cells after 48 hrs by SRB assay; conditions: UACC-257, 48 h; summary of the method: as §1
NCI-H322M = test: Antitumor activity against human NCI-H322M cells after 48 hrs by SRB assay; summary of the method: as §2
T47D = test: Antitumor activity against human T47D cells after 48 hrs by SRB assay; summary of the method: as §1
Malme-3M = test: Antitumor activity against human MALME-3M cells after 48 hrs by SRB assay; summary of the method: as §2
EKVX = test: Antitumor activity against human EKVX cells after 48 hrs by SRB assay; summary of the method: as §2
[1] = read-out: LC50 (the source's name)

COc1ccc(-c2c(C#N)cnc(N)c2-c2nc3cc(C)c(C)cc3[nH]2)cc1 gave a GI50 (TK-10) of 5.94 µM, a TGI (TK-10) of 26.4 µM and a CC50 (TK-10; [1]) of 99.6 µM. It also gave a GI50 (HT-29) of 4.79 µM, a TGI (HT-29) greater than 100 µM and a CC50 (HT-29; [1]) greater than 100 µM. It also gave a GI50 (MOLT-4) greater than 100 µM, an LC50 (MOLT-4) greater than 100 µM and a TGI (MOLT-4) greater than 100 µM. The GI50 (MDA-MB-435) was 1.95 µM, the LC50 (median lethal concentration) (MDA-MB-435) was 100 µM and the TGI (MDA-MB-435) was 5.39 µM. It also gave a GI50 (OVCAR-5) of 52.4 µM, a TGI (OVCAR-5) greater than 100 µM and a CC50 (OVCAR-5; [1]) greater than 100 µM. It also gave a GI50 (SNB-19) of 7.06 µM, an LC50 (median lethal concentration) (SNB-19) greater than 100 µM and a TGI (SNB-19) of 57.1 µM. For the same compound, the GI50 (HCT-15) was 5.81 µM, the TGI (HCT-15) was greater than 100 µM and the CC50 (HCT-15; [1]) was greater than 100 µM. For the same compound, the GI50 (NCI-H460) was 18.1 µM, the LC50 (median lethal concentration) (NCI-H460) was greater than 100 µM and the TGI (NCI-H460) was greater than 100 µM. It also gave a GI50 (ACHN) of 3.98 µM, a TGI (ACHN) greater than 100 µM and a CC50 (ACHN; [1]) greater than 100 µM. It also gave a GI50 (HCT-116) of 4.63 µM, a TGI (HCT-116) greater than 100 µM and a CC50 (HCT-116; [1]) greater than 100 µM. It also gave a GI50 (U-251) of 3.65 µM, a TGI (U-251) of 12.7 µM and a CC50 (U-251; [1]) of 53.9 µM. It also gave a GI50 (RPMI-8226) of 32.5 µM, a TGI (RPMI-8226) greater than 100 µM and a CC50 (RPMI-8226; [1]) greater than 100 µM. The GI50 (SNB-75) was 2.36 µM, the LC50 (SNB-75) was 32.4 µM and the TGI (SNB-75) was 8.19 µM. It also gave a GI50 (SK-MEL-2) of 10.8 µM, an LC50 (median lethal concentration) (SK-MEL-2) greater than 100 µM and a TGI (SK-MEL-2) of 98 µM. The GI50 (CCRF-CEM) was 25.6 µM, the LC50 (CCRF-CEM) was greater than 100 µM and the TGI (CCRF-CEM) was greater than 100 µM. It also gave a GI50 (MDA-MB-468) of 6.22 µM, a TGI (MDA-MB-468) of 23.1 µM and a CC50 (MDA-MB-468; [1]) of 68 µM. It also gave a GI50 (SN12C) of 25.4 µM, a TGI (SN12C) greater than 100 µM and a CC50 (SN12C; [1]) greater than 100 µM. It also gave a GI50 (NCI/ADR-RES) of 6.84 µM, a TGI (NCI/ADR-RES) greater than 100 µM and a CC50 (NCI/ADR-RES; [1]) greater than 100 µM. The GI50 (A549) was 6.54 µM, the TGI (A549) was 72.5 µM and the CC50 (A549; [1]) was greater than 100 µM. For the same compound, the GI50 (SK-MEL-5) was 8.78 µM, the LC50 (SK-MEL-5) was greater than 100 µM and the TGI (SK-MEL-5) was greater than 100 µM. The GI50 (LOX IMVI) was 5.74 µM, the TGI (LOX IMVI) was greater than 100 µM and the CC50 (LOX IMVI; [1]) was greater than 100 µM. For the same compound, the GI50 (CAKI-1) was 14.6 µM, the TGI (CAKI-1) was greater than 100 µM and the CC50 (CAKI-1; [1]) was greater than 100 µM. For the same compound, the GI50 (COLO 205) was 7.78 µM, the LC50 (COLO 205) was greater than 100 µM and the TGI (COLO 205) was 63.7 µM. For the same compound, the GI50 (K562) was 6.03 µM, the LC50 (K562) was greater than 100 µM and the TGI (K562) was greater than 100 µM. The LC50 (NCI-H522) was greater than 100 µM, the GI50 (SW-620) was 6.76 µM and the TGI (SW-620) was greater than 100 µM. For the same compound, the CC50 (SW-620; [1]) was greater than 100 µM, the GI50 (UACC-257) was 52 µM and the LC50 (UACC-257) was greater than 100 µM. It also gave a TGI (UACC-257) greater than 100 µM, a GI50 (NCI-H322M) of 15.5 µM and a TGI (NCI-H322M) greater than 100 µM. The CC50 (NCI-H322M; [1]) was greater than 100 µM, the GI50 (T47D) was 15.4 µM and the TGI (T47D) was greater than 100 µM. The CC50 (T47D; [1]) was greater than 100 µM, the GI50 (Malme-3M) was 6 µM and the LC50 (Malme-3M) was greater than 100 µM. For the same compound, the TGI (Malme-3M) was 48.3 µM, the GI50 (EKVX) was 15.8 µM and the TGI (EKVX) was greater than 100 µM. The CC50 (EKVX; [1]) was greater than 100 µM.
